From ChEMBL document CHEMBL1151782, “Evaluation of new migrastatin and dorrigocin congeners unveils cell migration inhibitors with dramatically improved potency” (Bioorg Med Chem Lett, 2008)

Assays:
MDA-MB-231 [1] = assay: Inhibition of human MDA-MB-231 cell migration after 4 days by scratch wound healing assay; format: functional, cell-based; settings: MDA-MB-231, 96 h
How it was run: (§1)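 Wounds were scratched through confluent cell monolayers with a floating pin tool, then compounds were added at concentrations chosen to avoid cytotoxicity. Plates were incubated 4 days at 37°C, then fixed and stained. Fluorescence in the wound area quantified wound closure, and IC50 for inhibition of wound healing was reported.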

4T1 [2] = assay: Cytotoxicity against […] cells; format: functional, cell-based
MDA-MB-231 [3] = assay: Cytotoxicity against human MDA-MB-231 cells; format: functional, cell-based
4T1 [4] = assay: Inhibition of cell migration of mouse 4T1 cells after 4 days by scratch wound healing assay; format: functional, cell-based; settings: 4T1, 96 h; how it was run: as §1
[5] = Metabolic stability in mouse plasma assessed as half life; format: ADME, cell-free

SMILES | IC50 (MDA-MB-231 [1]) [µM] | IC50 (4T1 [2]) [µM] | IC50 (MDA-MB-231 [3]) [µM] | IC50 (4T1 [4]) [µM] | half-life [5] [min]
C/C(=C\[C@H](C)C(=O)CCCC1CC(=O)NC(=O)C1)[C@H](O)[C@@H](C)[C@H](O)[C@@H](O)/C=C/CC/C=C/C(=O)O | > 100 | > 100 | > 100 | > 100 | 
CO[C@@H](/C=C/CC/C=C/C(=O)O)[C@@H](O)[C@H](C)[C@@H](O)/C(C)=C/[C@H](C)C(=O)C[C@H](O)CC1CC(=O)NC(=O)C1 | > 100 | > 100 | > 100 | > 100 | 
C/C(=C\[C@@H](C)[C@H](O)C/C=C/CC/C=C/C(=O)O)[C@@H](O)[C@H](C)C(=O)CCCC1CC(=O)NC(=O)C1 | > 100 | > 100 | > 100 | > 100 | 
C/C(=C\[C@@H](C)CC/C=C/CC/C=C/C(=O)O)[C@H](O)[C@H](C)C(=O)C[C@H](O)CC1CC(=O)NC(=O)C1 | > 100 | > 100 | > 100 | > 100 | 
C/C(=C\[C@@H](C)[C@H](O)[C@@H](O)/C=C/CC/C=C/C(=O)O)[C@H](O)[C@H](C)C(=O)CCCC1CC(=O)NC(=O)C1 | > 100 | > 100 | > 100 | > 100 | 
CO[C@@H](/C=C/CC/C=C/C(=O)O)[C@@H](O)[C@H](C)/C=C(\C)[C@H](O)[C@H](C)C(=O)C[C@H](O)CC1CC(=O)NC(=O)C1 | > 100 | 20 | > 100 | > 100 | 
CO[C@@H](/C=C/CC/C=C/C(=O)O)[C@@H](O)[C@H](C)/C=C(\C)[C@@H](O)[C@H](C)C(=O)CCCC1CC(=O)NC(=O)C1 | > 100 | > 100 | > 100 | > 100 | 
C/C(=C\[C@@H](C)CC/C=C/CC/C=C/C(=O)O)[C@@H](O)[C@H](C)C(=O)C[C@H](O)CC1CC(=O)NC(=O)C1 | > 100 | 81 | > 100 | > 100 | 
CO[C@@H](/C=C/CC/C=C/C(=O)O)[C@@H](O)[C@H](C)C(O)/C(C)=C/[C@H](C)C(=O)CCCC1CC(=O)NC(=O)C1 (stereo partly drawn) | > 100 | > 100 | > 100 | > 100 | 
CO[C@H]1/C=C/CC/C=C/C(=O)O[C@H]([C@H](C)C(=O)/C=C/CC2CC(=O)NC(=O)C2)/C(C)=C\[C@@H](C)[C@@H]1O | > 100 | > 100 | > 100 | > 100 | 
C/C1=C/[C@@H](C)[C@H](O)C/C=C/CC/C=C/C(=O)O[C@@H]1[C@H](C)C(=O)CCCC1CC(=O)NC(=O)C1 | > 100 | > 100 | > 100 | > 100 | 
C/C1=C/[C@@H](C)CC/C=C/CC/C=C/C(=O)O[C@@H]1[C@H](C)C(=O)C[C@H](O)CC1CC(=O)NC(=O)C1 | 0.07 | 0.98 | 1 | > 0.33 | 
C/C1=C/[C@@H](C)[C@H](O)[C@@H](O)/C=C/CC/C=C/C(=O)O[C@@H]1[C@H](C)C(=O)CCCC1CC(=O)NC(=O)C1 | > 100 | 44 | > 100 | > 100 | 
CO[C@H]1/C=C/CC/C=C/C(=O)O[C@H]([C@H](C)C(=O)C[C@H](O)CC2CC(=O)NC(=O)C2)/C(C)=C\[C@@H](C)[C@@H]1O | 1.8 | 5.3 | 5.2 | 1.8 | 
C/C(=C\[C@@H](C)[C@H](O)C/C=C/CC/C=C/C(=O)O)[C@H](O)[C@H](C)C(=O)CCCC1CC(=O)NC(=O)C1 | > 100 | > 100 | > 100 | > 100 | 
C/C(=C\[C@H](C)C(=O)CCCC1CC(=O)NC(=O)C1)[C@H](O)[C@@H](C)[C@H](O)C/C=C/CC/C=C/C(=O)O | > 100 | > 100 | > 100 | > 100 | 
C/C(=C\[C@@H](C)[C@H](O)[C@@H](O)/C=C/CC/C=C/C(=O)O)[C@@H](O)[C@H](C)C(=O)CCCC1CC(=O)NC(=O)C1 | > 100 | > 100 | > 100 | > 100 | 
C/C1=C/[C@@H](C)[C@H](O)C/C=C/CC/C=C/C(=O)O[C@@H]1[C@H](C)C(=O)/C=C/CC1CC(=O)NC(=O)C1 | > 100 | 8.5 | > 100 | > 100 | 
C/C1=C/[C@@H](C)C[C@@H](O)/C=C/CC/C=C/C(=O)O[C@@H]1[C@H](C)C(=O)C[C@H](O)CC1CC(=O)NC(=O)C1 | > 100 | 10 | 13 | > 100 | 
C/C1=C/[C@@H](C)[C@H](O)C/C=C/CC/C=C/C(=O)O[C@@H]1[C@H](C)C(=O)C[C@H](O)CC1CC(=O)NC(=O)C1 | > 100 | > 100 | > 100 | > 100 | 
C/C1=C/[C@@H](C)[C@H](O)[C@@H](O)/C=C/CC/C=C/C(=O)O[C@@H]1[C@H](C)C(=O)/C=C/CC1CC(=O)NC(=O)C1 | > 100 | 32 | 29 | > 100 | 
CO[C@@H](/C=C/CC/C=C/C(=O)O)[C@@H](O)[C@H](C)/C=C(\C)[C@H](O)[C@H](C)C(=O)CCCC1CC(=O)NC(=O)C1 [DORRIGOCIN A] | > 100 | > 100 | > 100 | > 100 | 
CO[C@H]1/C=C/CC/C=C/C(=O)O[C@H]([C@H](C)C(=O)CCCC2CC(=O)NC(=O)C2)/C(C)=C\[C@@H](C)[C@@H]1O [MIGRASTATIN] | 17 | 5.8 | 4.6 | 14 | 5
